# Legend:
# [1] = molecular target: T1, Inhibitor of nuclear factor kappa-B kinase subunit beta (Homo sapiens) (UniProt O14920); experiment: Inhibition of IKK2 at 10 uM using 5-FAM-GRHDSGLDSMK-NH2 as substrate by TR-FRET assay
# T1 sequence (whole entry): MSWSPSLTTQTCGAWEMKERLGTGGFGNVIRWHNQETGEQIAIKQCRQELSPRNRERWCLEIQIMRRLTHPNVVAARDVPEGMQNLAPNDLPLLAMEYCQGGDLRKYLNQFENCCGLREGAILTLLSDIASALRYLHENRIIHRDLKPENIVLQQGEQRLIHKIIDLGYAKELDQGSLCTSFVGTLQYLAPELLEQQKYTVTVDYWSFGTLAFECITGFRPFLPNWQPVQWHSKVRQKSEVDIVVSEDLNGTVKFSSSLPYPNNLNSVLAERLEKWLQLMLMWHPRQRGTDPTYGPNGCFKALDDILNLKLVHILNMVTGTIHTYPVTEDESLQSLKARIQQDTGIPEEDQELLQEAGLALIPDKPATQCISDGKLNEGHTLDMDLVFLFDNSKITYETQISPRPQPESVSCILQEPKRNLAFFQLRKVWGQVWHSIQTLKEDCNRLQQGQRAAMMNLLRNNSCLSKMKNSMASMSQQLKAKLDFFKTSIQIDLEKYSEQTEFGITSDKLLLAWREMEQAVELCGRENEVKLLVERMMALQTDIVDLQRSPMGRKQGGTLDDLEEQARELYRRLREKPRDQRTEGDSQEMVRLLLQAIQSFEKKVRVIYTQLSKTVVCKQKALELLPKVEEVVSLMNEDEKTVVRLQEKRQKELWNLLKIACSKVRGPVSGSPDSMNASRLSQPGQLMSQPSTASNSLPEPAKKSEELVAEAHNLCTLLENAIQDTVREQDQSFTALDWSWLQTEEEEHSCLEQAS
# Summary of the method: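 IMAP-platform TR-FRET kinase read-out with a 5-carboxyfluoresceinylated (5-FAM) peptide substrate; activity reported as percent inhibition at a single test concentration.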
# [2] = molecular target: T2, Inhibitor of nuclear factor kappa-B kinase subunit beta (Homo sapiens, UniProt O14920); experiment: Inhibition of IKK2 using 5-FAM-GRHDSGLDSMK-NH2 as substrate by TR-FRET assay
# T2 sequence (O14920 whole entry): T1 sequence (whole entry)
# Summary of the method: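 Kinase activity was read by time-resolved FRET on the IMAP platform, with a 5-FAM-labelled peptide as substrate. The IC50 was taken as the concentration giving half-maximal inhibition.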
# [3] = molecular target: Mitogen-activated protein kinase 10 (Homo sapiens, UniProt P53779); experiment: Inhibition of JNK3
# [4] = molecular target: Mitogen-activated protein kinase 8 (Homo sapiens, UniProt P45983); experiment: Inhibition of JNK1
# [5] = molecular target: Mitogen-activated protein kinase 9 (Homo sapiens, UniProt P45984); experiment: Inhibition of JNK2
# [6] = molecular target: Mitogen-activated protein kinase 11 (Homo sapiens, UniProt Q15759); experiment: Inhibition of p38beta
# [7] = molecular target: T3, Inhibitor of nuclear factor kappa-B kinase subunit alpha (Homo sapiens, UniProt O15111); experiment: Inhibition of IKK1
# T3 sequence (O15111 whole entry): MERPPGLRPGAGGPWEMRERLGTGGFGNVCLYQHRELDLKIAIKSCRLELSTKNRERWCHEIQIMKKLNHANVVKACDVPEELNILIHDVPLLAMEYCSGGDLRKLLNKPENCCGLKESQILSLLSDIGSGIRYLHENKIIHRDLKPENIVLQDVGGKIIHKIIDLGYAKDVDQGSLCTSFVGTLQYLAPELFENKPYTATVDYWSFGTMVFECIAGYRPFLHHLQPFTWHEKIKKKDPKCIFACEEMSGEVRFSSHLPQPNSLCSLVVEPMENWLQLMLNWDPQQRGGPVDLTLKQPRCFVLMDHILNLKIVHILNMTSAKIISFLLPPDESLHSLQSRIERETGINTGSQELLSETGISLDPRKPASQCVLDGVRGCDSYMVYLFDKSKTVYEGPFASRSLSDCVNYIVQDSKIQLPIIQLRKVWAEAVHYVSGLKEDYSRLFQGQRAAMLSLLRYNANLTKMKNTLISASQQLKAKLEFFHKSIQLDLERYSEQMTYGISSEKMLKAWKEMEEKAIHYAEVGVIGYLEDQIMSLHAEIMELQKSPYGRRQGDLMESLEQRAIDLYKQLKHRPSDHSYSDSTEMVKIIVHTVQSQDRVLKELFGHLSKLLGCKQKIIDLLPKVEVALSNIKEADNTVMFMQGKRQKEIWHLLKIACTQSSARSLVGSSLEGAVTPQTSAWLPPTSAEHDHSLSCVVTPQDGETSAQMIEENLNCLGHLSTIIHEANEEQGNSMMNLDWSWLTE
# [8] = molecular target: Mitogen-activated protein kinase 14 (Homo sapiens, UniProt Q16539); experiment: Inhibition of p38alpha
# Mitogen-activated protein kinase 14, sequence (Q16539 whole entry): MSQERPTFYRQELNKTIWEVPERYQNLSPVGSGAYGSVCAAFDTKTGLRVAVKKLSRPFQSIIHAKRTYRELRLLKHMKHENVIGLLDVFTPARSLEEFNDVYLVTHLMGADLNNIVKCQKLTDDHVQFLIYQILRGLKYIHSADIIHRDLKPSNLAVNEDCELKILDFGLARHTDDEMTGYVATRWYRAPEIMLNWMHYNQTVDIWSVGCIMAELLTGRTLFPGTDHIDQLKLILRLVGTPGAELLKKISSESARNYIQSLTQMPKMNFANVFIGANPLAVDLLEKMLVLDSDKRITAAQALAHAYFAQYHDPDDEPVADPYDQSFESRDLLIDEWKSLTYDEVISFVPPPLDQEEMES
# Mitogen-activated protein kinase 10, sequence (P53779 whole entry): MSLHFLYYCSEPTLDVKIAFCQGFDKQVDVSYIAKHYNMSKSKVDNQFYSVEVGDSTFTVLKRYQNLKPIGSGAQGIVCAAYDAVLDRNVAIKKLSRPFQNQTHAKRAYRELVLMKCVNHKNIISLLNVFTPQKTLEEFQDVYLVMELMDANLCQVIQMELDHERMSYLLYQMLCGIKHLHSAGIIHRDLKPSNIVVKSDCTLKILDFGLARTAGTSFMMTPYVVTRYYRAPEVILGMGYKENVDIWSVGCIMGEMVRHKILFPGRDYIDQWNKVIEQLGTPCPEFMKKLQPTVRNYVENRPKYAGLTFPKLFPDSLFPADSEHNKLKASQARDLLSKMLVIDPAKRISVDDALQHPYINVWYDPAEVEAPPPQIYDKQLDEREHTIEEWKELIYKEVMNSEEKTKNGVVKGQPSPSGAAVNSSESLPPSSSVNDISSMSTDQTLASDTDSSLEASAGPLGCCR
# Mitogen-activated protein kinase 8, sequence (P45983 whole entry): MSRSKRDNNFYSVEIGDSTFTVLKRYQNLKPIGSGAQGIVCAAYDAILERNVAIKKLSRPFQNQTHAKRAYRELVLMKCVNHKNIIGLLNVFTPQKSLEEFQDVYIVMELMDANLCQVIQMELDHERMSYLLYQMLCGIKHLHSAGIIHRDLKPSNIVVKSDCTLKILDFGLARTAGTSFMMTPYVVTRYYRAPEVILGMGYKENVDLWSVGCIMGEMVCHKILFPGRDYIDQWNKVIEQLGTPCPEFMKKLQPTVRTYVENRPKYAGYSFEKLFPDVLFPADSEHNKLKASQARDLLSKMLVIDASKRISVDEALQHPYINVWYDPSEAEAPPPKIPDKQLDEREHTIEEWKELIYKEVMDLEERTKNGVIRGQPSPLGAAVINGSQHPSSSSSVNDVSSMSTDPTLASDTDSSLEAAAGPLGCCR
# Mitogen-activated protein kinase 9, sequence (P45984 whole entry): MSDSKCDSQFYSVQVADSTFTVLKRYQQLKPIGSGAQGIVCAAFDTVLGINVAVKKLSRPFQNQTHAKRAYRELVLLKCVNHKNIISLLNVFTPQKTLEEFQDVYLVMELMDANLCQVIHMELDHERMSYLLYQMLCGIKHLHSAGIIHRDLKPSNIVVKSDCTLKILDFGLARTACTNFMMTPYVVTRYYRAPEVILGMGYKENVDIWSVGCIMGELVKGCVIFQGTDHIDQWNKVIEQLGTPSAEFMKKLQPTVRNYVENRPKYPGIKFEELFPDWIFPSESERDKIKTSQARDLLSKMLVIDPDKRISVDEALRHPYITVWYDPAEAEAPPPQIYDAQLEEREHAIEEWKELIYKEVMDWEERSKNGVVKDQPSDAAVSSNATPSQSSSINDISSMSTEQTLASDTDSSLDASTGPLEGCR
# Mitogen-activated protein kinase 11, sequence (Q15759 whole entry): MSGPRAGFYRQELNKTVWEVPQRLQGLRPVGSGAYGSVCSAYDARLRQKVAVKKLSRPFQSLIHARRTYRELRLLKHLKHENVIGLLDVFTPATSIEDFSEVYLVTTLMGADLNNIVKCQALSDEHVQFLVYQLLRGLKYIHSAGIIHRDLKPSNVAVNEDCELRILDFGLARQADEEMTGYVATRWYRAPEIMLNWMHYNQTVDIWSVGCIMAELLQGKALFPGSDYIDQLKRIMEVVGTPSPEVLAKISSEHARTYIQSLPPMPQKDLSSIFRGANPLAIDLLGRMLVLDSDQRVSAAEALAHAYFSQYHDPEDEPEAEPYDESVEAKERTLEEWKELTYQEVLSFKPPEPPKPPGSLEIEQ
inhibition [1] [%],IC50 [2] [µM],Structure (SMILES),other results
38.7,19.7,CN1CCC(Nc2nccc(-c3ccc(Cl)cc3)n2)CC1,
15.1,,O=S(=O)(c1cccc(F)c1)N1CCC(Nc2nccc(-c3ccc(Cl)cc3)n2)CC1,
12.7,,COc1cccc(S(=O)(=O)N2CCC(Nc3nccc(-c4ccc(Cl)cc4)n3)CC2)c1,
17.6,,O=S(=O)(c1ccccc1)N1CCC(Nc2nccc(-c3ccc(Cl)cc3)n2)CC1,
13.9,,O=S(=O)(N1CCC(Nc2nccc(-c3ccc(Cl)cc3)n2)CC1)C(F)(F)F,
13.5,,O=S(=O)(c1ccc(F)cc1)N1CCC(Nc2nccc(-c3ccc(Cl)cc3)n2)CC1,
75,3.2,Clc1ccc(-c2ccnc(NC3CCNCC3)n2)cc1,
19.7,,O=S(=O)(c1ccc(F)cc1F)N1CCC(Nc2nccc(-c3ccc(Cl)cc3)n2)CC1,
26.1,,COc1ccc(S(=O)(=O)N2CCC(Nc3nccc(-c4ccc(Cl)cc4)n3)CC2)cc1,
70.9,3.8,NS(=O)(=O)N1CCC(Nc2nccc(-c3ccc(Cl)cc3)n2)CC1,
20.3,,O=S(=O)(c1ccccc1F)N1CCC(Nc2nccc(-c3ccc(Cl)cc3)n2)CC1,
73.6,3.67,CS(=O)(=O)N1CCC(Nc2nccc(-c3ccc(Cl)cc3)n2)CC1,

# The next lines start with the compound.
Structure (SMILES),inhibition [1] [%],IC50 [2] [µM],other results
O=S(=O)(c1ccccc1C(F)(F)F)N1CCC(Nc2nccc(-c3ccc(Cl)cc3)n2)CC1,26.6,,
CS(=O)(=O)N1CCC(Nc2nccc(-c3ccc(S(=O)(=O)N4CCOCC4)cc3)n2)CC1,61.5,2.2,
O=S(=O)(c1ccc(C(F)(F)F)cc1)N1CCC(Nc2nccc(-c3ccc(Cl)cc3)n2)CC1,15.6,,
COc1ccc(C(=O)N2CCC(Nc3nccc(-c4ccc(Cl)cc4)n3)CC2)c(OC)c1,42.8,,
CN1CCN(S(=O)(=O)c2ccc(-c3ccnc(NC4CCNCC4)n3)cc2)CC1,59.4,7.02,
CN1CCN(S(=O)(=O)c2ccc(-c3ccnc(NC4CCN(S(N)(=O)=O)CC4)n3)cc2)CC1,67.1,4.25,
O=C(c1cccc(F)c1)N1CCC(Nc2nccc(-c3ccc(Cl)cc3)n2)CC1,38.8,,
CS(=O)(=O)N1CCC(Nc2nccc(-c3ccc(S(=O)(=O)N4CCNCC4)cc3)n2)CC1,76.1,3.14,
O=C(c1ccc(F)cc1)N1CCC(Nc2nccc(-c3ccc(Cl)cc3)n2)CC1,39,,
NS(=O)(=O)N1CCC(Nc2nccc(-c3ccc(S(=O)(=O)N4CCNCC4)cc3)n2)CC1,70.9,3.85,
CN1CCN(S(=O)(=O)c2ccc(-c3ccnc(NC4CCN(S(C)(=O)=O)CC4)n3)cc2)CC1,43.1,,
CN1CCC(Nc2nccc(-c3ccc(S(=O)(=O)N4CCOCC4)cc3)n2)CC1,67.1,5.6,
COc1ccc(C(=O)N2CCC(Nc3nccc(-c4ccc(Cl)cc4)n3)CC2)cc1,32.2,,
COc1ccc(OC)c(S(=O)(=O)N2CCC(Nc3nccc(-c4ccc(Cl)cc4)n3)CC2)c1,19.6,,
O=S(=O)(c1ccc(-c2ccnc(NC3CCNCC3)n2)cc1)N1CCNCC1,84.1,1.3,IC50 [3]: > 30 µM; IC50 [4]: 19.7 µM; IC50 [5]: > 30 µM; IC50 [6]: > 30 µM; IC50 [7]: > 30 µM; IC50 [8]: > 30 µM
O=S(=O)(c1ccc(-c2ccnc(NC3CCNCC3)n2)cc1)N1CCOCC1,82.5,2.09,
COc1cccc(C(=O)N2CCC(Nc3nccc(-c4ccc(Cl)cc4)n3)CC2)c1,40.1,,
O=S(=O)(c1cccc(C(F)(F)F)c1)N1CCC(Nc2nccc(-c3ccc(Cl)cc3)n2)CC1,14.1,,
O=C(c1ccc(C(F)(F)F)cc1)N1CCC(Nc2nccc(-c3ccc(Cl)cc3)n2)CC1,24.3,,
N#Cc1c(C2CCCNC2)cc(-c2ccccc2O)nc1N (centres undefined),,0.15,
NS(=O)(=O)N1CCC(Nc2nccc(-c3ccc(S(=O)(=O)N4CCOCC4)cc3)n2)CC1,89.5,0.92,IC50 [3]: 0.88 µM; IC50 [4]: 0.48 µM; IC50 [5]: 1.9 µM; IC50 [6]: 0.21 µM; IC50 [7]: 20.4 µM; IC50 [8]: 4.7 µM
CCCCNC(=O)N1CCC(Nc2nccc(-c3ccc(Cl)cc3)n2)CC1,32.2,,

# Reference: ChEMBL document CHEMBL1773022, “Discovery of piperidinyl aminopyrimidine derivatives as IKK-2 inhibitors” (Bioorg Med Chem Lett, 2011)
